The text below walks through data of ChEMBL document CHEMBL3853360, “Combined Interactions with I1-, I2-Imidazoline Binding Sites and α2-Adrenoceptors To Manage Opioid Addiction” (ACS Med Chem Lett, 2016).

Assay [1] can be described thus: Reduction in morphine dependence expression in CD1 mouse assessed as inhibition of naloxone-precipitated rearing frequency at 5 mg/kg, ip administered acutely 15 mins prior to naloxone challenge relative to control. The format is functional, organism-based.
Assay [2] relates to Mus musculus. As to the kind of experiment: Reduction in morphine dependence acquisition in CD1 mouse assessed as inhibition of naloxone-precipitated rearing frequency at 5 to 10 mg/kg, ip administered 15 mins prior to each morphine challenge relative to control. Type of assay: functional. The method in brief: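 Mice received i.p. test compound (5 or 10 mg/kg) 15 min before each of repeated morphine injections, with vehicle and morphine-only controls. Withdrawal was then precipitated with naloxone. Jumping frequency and somatic signs (rearing, forepaw tremor, teeth chattering; summed frequency) were scored and compared with the morphine group. Data are mean ± SEM of 6–10 animals.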

In assay [3] the target is T1, Adrenergic receptor alpha-2 (Rattus norvegicus, UniProt P22086+P19328+P22909).
T1 sequence (P22086 whole entry): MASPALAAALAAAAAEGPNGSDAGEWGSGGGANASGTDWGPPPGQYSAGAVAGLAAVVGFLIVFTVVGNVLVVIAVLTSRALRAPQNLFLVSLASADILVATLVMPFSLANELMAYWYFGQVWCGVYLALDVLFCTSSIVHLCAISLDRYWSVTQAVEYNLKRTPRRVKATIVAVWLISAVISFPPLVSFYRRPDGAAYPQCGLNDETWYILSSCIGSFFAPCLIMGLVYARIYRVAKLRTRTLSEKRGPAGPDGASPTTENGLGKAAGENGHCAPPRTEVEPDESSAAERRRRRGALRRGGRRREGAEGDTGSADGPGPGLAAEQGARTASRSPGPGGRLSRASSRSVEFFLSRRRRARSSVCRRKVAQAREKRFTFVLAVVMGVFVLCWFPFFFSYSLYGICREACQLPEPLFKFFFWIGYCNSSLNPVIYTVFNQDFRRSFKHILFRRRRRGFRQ
T1 sequence (P19328 whole entry): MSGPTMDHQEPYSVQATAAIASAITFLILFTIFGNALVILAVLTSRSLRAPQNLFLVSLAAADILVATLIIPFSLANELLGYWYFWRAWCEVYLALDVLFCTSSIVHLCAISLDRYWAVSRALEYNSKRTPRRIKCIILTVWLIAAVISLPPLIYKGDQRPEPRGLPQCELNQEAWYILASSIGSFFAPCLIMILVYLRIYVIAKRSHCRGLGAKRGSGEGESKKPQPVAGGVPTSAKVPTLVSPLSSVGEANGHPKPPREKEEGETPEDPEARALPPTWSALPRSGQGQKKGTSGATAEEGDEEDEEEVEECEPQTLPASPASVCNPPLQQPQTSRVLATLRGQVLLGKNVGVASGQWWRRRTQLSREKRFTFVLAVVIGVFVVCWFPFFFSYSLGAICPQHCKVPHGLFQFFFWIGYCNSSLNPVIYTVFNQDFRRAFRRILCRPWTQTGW
T1 sequence (P22909 whole entry): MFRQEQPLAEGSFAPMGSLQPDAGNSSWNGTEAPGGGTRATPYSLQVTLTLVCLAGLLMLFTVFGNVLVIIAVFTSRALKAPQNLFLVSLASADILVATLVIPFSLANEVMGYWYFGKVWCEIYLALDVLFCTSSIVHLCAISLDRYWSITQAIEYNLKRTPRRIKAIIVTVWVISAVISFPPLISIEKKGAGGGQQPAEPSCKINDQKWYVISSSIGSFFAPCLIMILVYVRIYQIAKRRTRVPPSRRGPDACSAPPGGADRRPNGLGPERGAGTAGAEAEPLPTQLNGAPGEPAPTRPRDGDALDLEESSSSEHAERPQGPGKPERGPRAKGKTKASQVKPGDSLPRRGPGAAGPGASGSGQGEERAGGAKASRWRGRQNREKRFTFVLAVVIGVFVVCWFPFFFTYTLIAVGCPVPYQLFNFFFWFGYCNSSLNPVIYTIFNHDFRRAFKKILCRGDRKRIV
Kind of assay: Displacement of [3H]-RX 821002 from alpha2-AR in Sprague-Dawley rat brain membranes after 30 mins by liquid scintillation counting. The format is cell membranes, Membrane. The method in brief:
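Radioligand competition binding with pKi determined by displacement. I1 sites: [125I]-p-iodoclonidine on rat kidney membranes. I2 sites: [3H]-2-BFI on rat brain membranes. α2-ARs: [3H]-RX821002 on rat brain membranes.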

Assay [4] can be described thus: Reduction in morphine dependence expression in CD1 mouse assessed as inhibition of naloxone-precipitated rearing frequency at 10 mg/kg, ip administered acutely 15 mins prior to naloxone challenge relative to control. The format is functional, organism-based.
Assay [5] is described as follows: Reduction in morphine dependence expression in CD1 mouse assessed as inhibition of naloxone-precipitated teeth chattering frequency at 5 mg/kg, ip administered acutely 15 mins prior to naloxone challenge relative to control. The format is functional, organism-based.
For assay [6], the target named is T2, Alpha-2C adrenergic receptor (Homo sapiens, UniProt P18825).
T2 sequence (P18825 whole entry): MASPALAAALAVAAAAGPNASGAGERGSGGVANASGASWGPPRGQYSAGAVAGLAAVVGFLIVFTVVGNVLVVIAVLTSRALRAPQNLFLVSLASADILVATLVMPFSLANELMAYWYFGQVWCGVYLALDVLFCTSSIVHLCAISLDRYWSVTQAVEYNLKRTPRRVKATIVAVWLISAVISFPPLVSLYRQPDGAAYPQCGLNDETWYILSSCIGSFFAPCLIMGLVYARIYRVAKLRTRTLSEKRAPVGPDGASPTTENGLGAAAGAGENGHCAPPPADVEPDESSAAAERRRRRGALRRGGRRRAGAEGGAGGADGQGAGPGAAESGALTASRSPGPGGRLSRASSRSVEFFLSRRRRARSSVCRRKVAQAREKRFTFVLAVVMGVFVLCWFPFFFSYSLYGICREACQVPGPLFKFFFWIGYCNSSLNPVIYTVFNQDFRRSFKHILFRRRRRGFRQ
Kind of assay: Agonist activity at human alpha2c-AR expressed in CHO cells assessed as rate of acidification after 240 mins by cytosensor microphysiometric analysis. The format is cell-based. The method in brief: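 Functional assay in CHO cells stably expressing a single human α2-AR subtype (α2A, α2B or α2C), read on a Cytosensor microphysiometer. Outputs are pEC50, intrinsic activity and, for antagonism, pKb. Intrinsic activity is expressed as a fraction of the full agonist (−)-noradrenaline, set at 1. Values are mean ± SEM of 3–5 separate experiments.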

In the case of `Cc1ccccc1NCC1=NCCN1`, the inhibition in assay [1] was 86%; in assay [4], 93%; in assay [5], 86%. Also, in assay [2], the “inhibition (INH)” value came out at 80%. The pKi in assay [3] is listed as 7.73. Also, in assay [6], the EC50 was 21.9 nM.
